Tests used:
SH-SY5Y [1] = experiment: Neuroprotective activity against human SH-SY5Y cells assessed as reduction in K+-induced LDH release at 0.3 uM relative to control; type: functional; set-up: scale not given: the % may be the effect or the level left
Procedure, shortened: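 SH-SY5Y neuroblastoma cells maintained in DMEM with 10% FCS at 37 °C in 5% CO2, used at passages 3–16. Cells treated before confluence in serum-free DMEM. Cell death from Ca2+ overload induced by 70 mM K+, read as LDH release. Compounds tested at 0.3 (unit as printed); nimodipine as reference. Means ± SEM, at least three cultures in quadruplicate.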

SH-SY5Y [2] = experiment: Neuroprotective activity against calcium overload-induced cell death in human SH-SY5Y cells at 0.3 uM in presence of K+ relative to control; type: functional
Procedure, shortened: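 SH-SY5Y cells (passages 3–16 after thawing) were grown in DMEM with 10% FCS, glutamine and penicillin/streptomycin at 37 °C in 5% CO2. They were treated with compound before confluence in serum-free DMEM and challenged with 70 mM K+. Read-out was the reduction in the increase of LDH released, relative to a drug-free control. Means ± SEM from at least three cultures in quadruplicate.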

SH-SY5Y [3] = experiment: Neuroprotective activity against human SH-SY5Y cells assessed as reduction in H2O2-induced LDH release at 0.3 uM relative to control; type: functional; set-up: scale not given: the % may be the effect or the level left
SH-SY5Y [4] = experiment: Neuroprotective activity against free radical-induced cell death in human SH-SY5Y cells at 0.3 uM in presence of H2O2 relative to control
SH-SY5Y [5] = experiment: Blockade of high K+-induced increase in calcium uptake in human SH-SY5Y cells at 0.3 uM relative to control; type: functional

SMILES	Activity (SH-SY5Y [1]) [%]	Activity (SH-SY5Y [2]) [%]	Activity (SH-SY5Y [3]) [%]	Activity (SH-SY5Y [4]) [%]	Activity (SH-SY5Y [5]) [%]
CCOC(=O)C1=C(C)NC(N)=C(C#N)C1c1ccncc1 (stereo not given)	70.5	43.3	66.7	46.7	32.6
Cc1ccc(C2C(C#N)=C(N)NC3=C2C(=O)CC(C)(C)C3)cc1 (stereo not given)	68.4	44.4	88.6	14.9	28.6
CC1(C)CC(=O)C2=C(C1)NC(N)=C(C#N)C2c1ccncc1 (stereo not given)	71.4	39.5	77.7	29.1	50.4
COc1ccc(C2C(C#N)=C(N)NC3=C2C(=O)CC(C)(C)C3)cc1 (stereo not given)	69.3	43.2	77.8	29	12.6
CC1(C)CC(=O)C2=C(C1)NC(N)=C(C#N)C2c1ccc(F)cc1 (stereo not given)	69.9	42.3	75.4	32.4	63.9
CCOC(=O)C1=C(C)NC(N)=C(C#N)C1c1ccc(OC)c(OC)c1 (stereo not given)	80.5	31.2	70.2	40.8	21.8
CC1(C)CC(=O)C2=C(C1)NC(N)=C(C#N)C2c1ccccc1 (stereo not given)	61.2	54.7	84.2	20.6	20.8
CCOC(=O)C1=C(C)NC(N)=C(C#N)C1c1ccc([N+](=O)[O-])cc1 (stereo not given)	68.9	45.7	83.4	23.1	17.6
CCOC(=O)C1=C(C)NC(N)=C(C#N)C1c1ccccc1OC (stereo not given)	78.2	31.5	88.4	15	24.3
CCOC(=O)C1=C(C)NC(N)=C(C#N)C1c1cccc(OC)c1 (stereo not given)	77.9	32.1	86.1	27.7	25
CCOC(=O)C1=C(C)NC(N)=C(C#N)C1c1cccc([N+](=O)[O-])c1 (stereo not given)	79.4	30.3	84.5	21.2	27.8
CCOC(=O)C1=C(C)NC(N)=C(C#N)C1c1ccccc1 (stereo not given)	76.26	34.1	86.7	17.3	34.03
CCOC(=O)C1=C(C)NC(N)=C(C#N)C1c1ccc(F)cc1 (stereo not given)	72.8	39.8	82.2	24.7	7.2
CCOC(=O)C1=C(C)NC(N)=C(C#N)C1c1ccccc1C(F)(F)F (stereo not given)	72.11	40.2	78.6	28.2	30.4
CCOC(=O)C1=C(C)NC(N)=C(C#N)C1c1cccnc1 (stereo not given)	70.5	43.4	84.5	21.2	14.1
CCOC(=O)C1=C(C)NC(N)=C(C#N)C1c1ccc(-c2ccccc2)cc1 (stereo not given)	90.9	12.9	80.3	26.2	23.9
CCOC(=O)C1=C(C)NC(N)=C(C#N)C1c1ccc(OC)cc1 (stereo not given)	89.9	14.4	77.7	31.3	11.8
CCOC(=O)C1=C(C)NC(N)=C(C#N)C1c1ccc(C)cc1 (stereo not given)	72.3	40.8	69.7	42.4	16.9
CCOC(=O)C1=C(C)NC(N)=C(C#N)C1c1ccccc1[N+](=O)[O-] (stereo not given)	71.11	42.6	98.8	1.6	16.1
COCCOC(=O)C1=C(C)NC(C)=C(C(=O)OC(C)C)C1c1cccc([N+](=O)[O-])c1 (stereo not given) [NIMODIPINE]	75	35.9	75.4	36.03	45.5
